# Bioassay records as filed in PubChem BioAssay.
# KCNK9 inh: human KCNK9 channel inhibition; HEK293 KCNK9, FluxOR thallium flux fluorescence; hits give low values; AID 488922; Q9NPC2; B-score at 10 µM; actives 1.2% (n = 310,000);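 active means ratio B-score over 3 SD below the library mean, with starting fluorescence within 5 SD of its mean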;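 further: negative B-score means less thallium flux so channel inhibition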
# Target sequence (Q9NPC2 whole entry, looked up): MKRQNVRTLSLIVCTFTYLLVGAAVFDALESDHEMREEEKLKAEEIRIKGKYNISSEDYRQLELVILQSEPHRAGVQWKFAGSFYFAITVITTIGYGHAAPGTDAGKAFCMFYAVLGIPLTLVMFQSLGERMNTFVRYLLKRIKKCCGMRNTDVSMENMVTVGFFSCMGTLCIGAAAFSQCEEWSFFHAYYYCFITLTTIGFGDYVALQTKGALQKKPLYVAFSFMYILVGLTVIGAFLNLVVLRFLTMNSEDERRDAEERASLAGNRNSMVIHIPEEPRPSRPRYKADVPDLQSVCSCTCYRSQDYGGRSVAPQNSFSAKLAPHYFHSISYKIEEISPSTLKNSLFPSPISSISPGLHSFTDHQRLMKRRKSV
# Kir21 block: inhibitors of mouse Kir2.1 inward-rectifier potassium channel | HEK293-Kir2.1, FluxOR thallium flux fluorescence; hits give low values | B-score at 10 µM | actives 0.85% (n = 310,000) | P35561;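 active means fluorescence ratio B-score at or below minus 3 SD of library scores, with starting-brightness B-score within 2 SD, cut at about -4.2 in these data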;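 further: channel flux triggered by added potassium and thallium sulfate stimulus; B-score of peak minus minimum fluorescence over baseline after thallium stimulus; more negative B-score means stronger Kir2.1 block with less thallium influx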
# hERG protect: hERG (human) protection from proarrhythmic block; Q12809; CHO-hERG, FluxOR thallium flux, dofetilide IC70 present; activation (rescue from dofetilide block), less the hit threshold, % at 10 µM; actives 0.51% (n = 310,000);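 active means activation above the mean of controls blocked by dofetilide plus 5 SD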;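 further: thallium influx through hERG after potassium depolarization seen as dye fluorescence rise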
# KCNQ1 inh: human KCNQ1 channel inhibition | P51787 | CHO-K1 KCNQ1, FluxOR thallium flux fluorescence; hits give high values | B-score at 10 µM | actives 1.3% (n = 310,000) | AID 2642;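 active means compounds whose thallium flux B-score, printed positive for inhibition, exceeds three library SD while starting fluorescence stays within three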;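 further: channel opened by potassium depolarization with thallium stimulus after 20 min compound exposure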
# KCNK3 block: human KCNK3 channel inhibition, primary screen; CHO-KCNK3 thallium flux, FluxOR fluorescence; hits give low values; B-score at 10 µM; actives 0.84% (n = 340,000);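 active means B-score under library mean minus 4 SD, starting fluorescence ratio at most library mean plus 5 SD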;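 further: more negative B-score means stronger inhibition of thallium flux through KCNK3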
# KCNQ1 act: potentiators or activators of human KCNQ1 potassium channel. CHO-K1 KCNQ1, thallium flux FluxOR fluorescence; hits give high values. P51787. B-score at 10 µM. actives 0.35% (n = 310,000);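 active means fluorescence ratio B-score, a plate-corrected score, at least three library SD, with initial intensity B-score within 5 SD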
#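 Material: CHO-K1 cells stably expressing KCNQ1. Medium: assay buffer for compound exposure, DMSO matched across wells. Reagent: K+/Tl+ depolarizing stimulus. Compound dosing: single-concentration screen. Times: 37 °C overnight plating, 90-min dark dye load, 20-min compound pretreatment. Technique: FluxOR Tl+ flux fluorescence.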
# Numbers stand for hits; – = inactive; · = no result shown. Only some compounds are listed: those with a hit (about 3.8% of all), similar ones and a draw of the others.
SMILES,KCNK9 inh,Kir21 block,hERG protect,KCNQ1 inh,KCNK3 block,KCNQ1 act
COc1ccc(CC2=CC(=O)c3ccccc3C2=O)cc1,–,–,–,8,–,–
Cc1cccc(Cl)c1OCCCn1ccnc1,–,–,–,–,–,–
CCN(CC)c1ccc2nc3c4ccccc4c(=O)cc-3oc2c1,–,–,–,–,·,–
Cc1ccc(-n2c(C)cc(C3=NNC(=NC4CC4)SC3)c2C)cc1C,–,–,–,7,–,–
Cc1ccc(NS(=O)(=O)c2cc3[nH]c(=O)c(=O)[nH]c3cc2C)c(C)c1,–,–,–,–,–,–
CCOc1ccc(CCNC(=O)C2(c3ccccc3)CC2)cc1OCC,–,-4.5,–,–,–,–
CC1(C)Cc2nc3scc(NC(=O)c4ccccc4)c3cc2CO1,–,–,–,–,–,–
COc1ccccc1/C=C(/C(=O)OCC(=O)Nc1ccccc1C)c1ccccc1,-7,–,–,8,–,–
CCC(C)(C)n1nnnc1C(C(C)C)N(Cc1cccnc1)Cc1ccco1 (configuration not stated),–,–,–,–,–,–
Cc1cc(OCCN2CC(C)OC(C)C2)ccc1[N+](=O)[O-] (configuration not stated),–,–,–,–,–,–
CC1CC(C)CN(C(=O)COC(=O)c2ccc3ccccc3n2)C1 (configuration not stated),·,·,·,·,–,·
O=C1OC(c2ccc(O)cc2)(c2ccccc2O)c2ccccc21 (configuration not stated),·,·,·,·,–,·
Cc1cccc(-c2nnc(SCc3ccc(C#N)cc3)n2Cc2ccco2)c1,–,-5.3,–,–,–,–
Cc1ccc(-c2csc(NC(=S)NC(=O)c3cccs3)n2)cc1,–,–,–,–,–,–
CCCCCCOC(=O)C(C#N)c1nc2ccccc2nc1N1CCN(CC)CC1 (configuration not stated),–,–,–,7,–,–
CCN(CC)c1ccc(C=C2C(=O)OC(c3ccccc3)OC2=O)cc1 (configuration not stated),–,–,–,–,–,–
COc1ccc(/C=N/NC(=O)COc2cc(C)cc(C)c2)cc1COC(C)=O,–,–,–,–,–,–
COc1ccc(OC)c(S(=O)(=O)Nc2cc(OC)c(Cl)cc2OC)c1,–,-5.6,–,–,–,–
O=C(NC1CC2CCC(C1)N2C(=O)NCc1ccccc1)C1CC1 (configuration not stated),–,–,13,–,–,–
Cc1cccc(OCc2nnc(SCC(=O)N3c4ccccc4CCc4ccccc43)o2)c1,–,–,–,–,–,–
COc1ccc(S(=O)(=O)N2CN3CCN(C3)C2)cc1OC,–,–,–,–,–,–
COc1ccccc1CC(=O)N1CCCc2cc(C)ccc21,–,-7.27,–,–,–,–
Cc1ccc(C)c(/C=C/C(=O)c2ccccc(=O)c2O)c1,–,–,18.2,–,–,27
COc1ccc(NC(=O)CSc2nccn2-c2ccccc2)c(OC)c1,–,–,–,–,–,–
CC[C@H](C)[C@H]1CNC(=S)N1CC1CCN(CCC23CC4CC(CC(C4)C2)C3)CC1,·,·,·,·,–,·
SMILES,KCNK9 inh,Kir21 block,hERG protect,KCNQ1 inh,KCNK3 block,KCNQ1 act
CC(C)(C)c1cc(C2=CSC3=NCCN23)cc(C(C)(C)C)c1O,–,–,–,–,–,–
C=CCn1c(COc2ccccc2)nnc1SC(C)C(=O)N/N=C/c1cc(Cl)ccc1O (configuration not stated),–,–,–,7,–,–
Cn1c(=O)c([N+](=O)[O-])c(Cl)c2ccccc21,–,–,–,9,–,–
CCN1C(=O)/C(=C/c2cn(-c3ccccc3)nc2-c2cccnc2)SC1=S,·,·,·,·,-10,·
Oc1ccccc1/C=N/NC(=S)NC1CC2C=CC1C2 (configuration not stated),–,–,–,–,–,–
Cc1ccc(CN2CCN(C(=O)c3cccc4ccccc34)CC2)cc1,–,–,–,–,–,–
COc1ccc(NS(=O)(=O)c2ccc(OC)c3ccccc23)cn1,–,-5.3,–,–,–,–
Clc1ccc(-c2csc(N3CCOCC3)n2)cc1,–,–,–,–,–,–
Brc1ccc(CNCc2cccs2)cc1,–,–,–,–,–,–
COc1ccc([N+](=O)[O-])cc1NC(=O)CSCc1cc(C)cc(C)c1,–,-8.7,–,–,–,–
CN1CCN(CC(=O)N2c3ccccc3C(C)(c3ccc(Cl)cc3)CC2(C)C)CC1 (configuration not stated),–,–,–,–,–,–
CCOC(=O)c1ccc2c(c1)n(CC)c(/C=C/N(C)c1ccccc1)[n+]2CC,–,–,–,8,–,–
c1ccc(C2=Nc3c(ccc4ccccc34)C(c3ccncc3)=NN2)cc1,-7.7,–,–,–,–,–
NC(=S)N=Nc1c(O)n(Cc2ccc(Br)cc2)c2ccccc12,–,–,15,–,–,–
CCCCNC(=O)c1cc2nc3c(c(C(F)(F)F)n2n1)CCc1ccccc1-3,–,–,–,–,–,–
Oc1c(C(c2ccccn2)N2CCC(Cc3ccccc3)CC2)cc(Cl)c2cccnc12 (configuration not stated),–,–,–,13,·,–
Cc1c(CCOC(=O)CC23CC4CC(CC(C4)C2)C3)sc[n+]1CC(=O)c1ccccc1,–,–,–,6,–,–
Cc1ccc(S(=O)(=O)Nc2cccc(C(=O)NCC(C)(C)N3CCOCC3)c2)cc1F,–,–,–,–,–,–
OCCC1CN(Cc2ccc(-c3ccco3)cc2)CCN1Cc1ccsc1 (configuration not stated),–,-4.5,–,–,–,–
O=C(NCC(=O)N1CCN(Cc2ccccc2)CC1)c1ccc(Br)o1,–,–,–,–,–,–
O=C(c1ccc(-c2cccc([N+](=O)[O-])c2)o1)N1CCN(c2ccc([N+](=O)[O-])cc2)CC1,·,·,·,·,–,·
O=C(O)Cn1c(=O)c2c3c(sc2n(Cc2ccccc2F)c1=O)CCCC3,–,–,–,–,–,–
Cc1ccc(CSc2[nH]c(=O)ncc2C)cc1,–,–,–,–,–,–
CC(=O)Nc1cccc(C(=O)OC(C(=O)c2ccc(C)cc2)c2ccccc2)c1 (configuration not stated),–,–,–,–,–,–
Cc1ccc(C2=NN(C(=O)c3ccco3)C(O)(C(F)(F)F)C2)cc1 (configuration not stated),–,-4.6,–,–,–,–
COc1ccc(S(=O)(=O)Cc2ccc(C(=O)N3CCN(c4cc(Cl)ccc4C)CC3)o2)cc1,–,–,–,6,–,–
